According to ChEMBL document CHEMBL1143237, “Sulfonamide-1,2,4-triazole derivatives as antifungal and antibacterial agents: synthesis, biological evaluation, lipophilicity, and conformational studies” (Bioorg Med Chem, 2008):
Converted amounts (≈) assume the structure as drawn.

Columns and labels:
Trichoderma viride = assay: Antifungal activity against Trichoderma viride IAM 5061 after 72 hrs by microdilution test; format: functional
In short: (§1)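 Modified microdilution in malt broth. Spores were washed from malt agar with sterile 0.85% saline containing 0.1% Tween 80 and adjusted to about 1.0 × 10⁵ per well. Compounds were dissolved in DMSO and tested at […] µg/ml. Incubation 72 h at 28 °C. MIC is the lowest concentration with no visible growth under a binocular microscope. MFC by 2 µl subculture and a further 72 h at 28 °C.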

Enterobacter cloacae = assay: Antibacterial activity against Enterobacter cloacae after 24 hrs by microdilution test; format: functional
In short: (§2)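 Broth microdilution in LB medium in 96-well plates. Inoculum 1.0 × 10⁴ CFU per well, from a suspension set to 1.0 × 10⁵ CFU/ml in sterile saline. Compounds at […] µg/ml. Incubation 24 h at 28 °C. MIC is the lowest concentration with no visible growth under a binocular microscope. MBC by subculturing 2 µl into fresh broth for a further 72 h. OD540 read against blank. DMSO negative control.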

Salmonella enteritidis = assay: Antibacterial activity against Salmonella enteritidis ATCC 13076 after 24 hrs by microdilution test; format: functional, Salmonella enterica subsp. enterica serovar Enteritidis; settings: Salmonella enterica, ATCC 13076, 24 h; in short: as §2
Escherichia coli = assay: Antibacterial activity against Escherichia coli ATCC 35210 after 24 hrs by microdilution test; format: functional; settings: ATCC 35210, 24 h; in short: as §2
Aspergillus versicolor = assay: Antifungal activity against Aspergillus versicolor ATCC 11730 after 72 hrs by microdilution test; format: functional; settings: ATCC 11730, 72 h; in short: as §1
Micrococcus luteus = assay: Antibacterial activity against Micrococcus flavus ATCC 10240 after 24 hrs by microdilution test; format: functional; settings: ATCC 10240, 24 h; in short: as §2
Aspergillus niger = assay: Antifungal activity against Aspergillus niger ATCC 6275 after 72 hrs by microdilution test; format: functional; settings: ATCC 6275, 72 h; in short: as §1
Talaromyces funiculosus = assay: Antifungal activity against Penicillium funiculosum ATCC 36839 after 72 hrs by microdilution test; format: functional; settings: ATCC 36839, 72 h; in short: as §1
Aspergillus ochraceus = assay: Antifungal activity against Aspergillus ochraceus ATCC 12066 after 72 hrs by microdilution test; format: functional; settings: ATCC 12066, 72 h; in short: as §1
[1] = Partition coefficient, log P of the compound; format: physicochemical; settings: octanol/water
In short: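 Calculated, not measured: AlogP, IAlogP, ClogP, Cosmo logP, mlogP, Kowwin and XlogP were computed and averaged.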

Bacillus cereus = assay: Antibacterial activity against Bacillus cereus ATCC 10907 after 24 hrs by microdilution test; settings: ATCC 10907, 24 h
[2] = system: Staphylococcus epidermidis; assay: Antibacterial activity against Staphylococcus epidermidis ATCC 12228 after 24 hrs by microdilution test; format: functional; settings: ATCC 12228, 24 h; in short: as §2
Aspergillus flavus = assay: Antifungal activity against Aspergillus flavus ATCC 9643 after 72 hrs by microdilution test; format: functional; settings: ATCC 9643, 72 h; in short: as §1
Salmonella typhimurium = assay: Antibacterial activity against Salmonella Typhimurium ATCC 13311 after 24 hrs by microdilution test; format: functional, Salmonella enterica subsp. enterica serovar Typhimurium; settings: Salmonella enterica, ATCC 13311, 24 h; in short: as §2

COc1cc(Cc2n[nH]c(=S)n2-c2ccccc2)c(S(=O)(=O)N2CCCCC2)cc1OC gave an MFC (Trichoderma viride) of 150 µg/mL (≈ 316 µM), an MIC (Trichoderma viride) of 100 µg/mL (≈ 211 µM) and an MBC (Enterobacter cloacae) of 100 µg/mL (≈ 211 µM). The MIC (Enterobacter cloacae) was 100 µg/mL (≈ 211 µM), the MBC (Salmonella enteritidis) was 150 µg/mL (≈ 316 µM) and the MIC (Salmonella enteritidis) was 150 µg/mL (≈ 316 µM). For the same compound, the MBC (Escherichia coli) was 150 µg/mL (≈ 316 µM), the MIC (Escherichia coli) was 100 µg/mL (≈ 211 µM) and the MFC (Aspergillus versicolor) was 150 µg/mL (≈ 316 µM). For the same compound, the MIC (Aspergillus versicolor) was 100 µg/mL (≈ 211 µM), the MBC (Micrococcus luteus) was 150 µg/mL (≈ 316 µM) and the MIC (Micrococcus luteus) was 150 µg/mL (≈ 316 µM). The MFC (Aspergillus niger) was 150 µg/mL (≈ 316 µM), the MIC (Aspergillus niger) was 100 µg/mL (≈ 211 µM) and the MFC (Talaromyces funiculosus) was 150 µg/mL (≈ 316 µM). The MIC (Talaromyces funiculosus) was 100 µg/mL (≈ 211 µM), the MFC (Aspergillus ochraceus) was 150 µg/mL (≈ 316 µM) and the MIC (Aspergillus ochraceus) was 100 µg/mL (≈ 211 µM). The logP [1] was 2.63, the MBC (Bacillus cereus) was 150 µg/mL (≈ 316 µM) and the MIC (Bacillus cereus) was 150 µg/mL (≈ 316 µM). It also gave an MBC [2] of 150 µg/mL (≈ 316 µM), an MIC [2] of 150 µg/mL (≈ 316 µM) and an MFC (Aspergillus flavus) of 150 µg/mL (≈ 316 µM). For the same compound, the MIC (Aspergillus flavus) was 100 µg/mL (≈ 211 µM), the MBC (Salmonella typhimurium) was 150 µg/mL (≈ 316 µM) and the MIC (Salmonella typhimurium) was 100 µg/mL (≈ 211 µM).

For COc1cc(Cc2n[nH]c(=S)n2-c2ccccc2)c(S(=O)(=O)N2CCCC2)cc1OC, the MFC (Trichoderma viride) was 150 µg/mL (≈ 326 µM), the MIC (Trichoderma viride) was 150 µg/mL (≈ 326 µM) and the MBC (Enterobacter cloacae) was 100 µg/mL (≈ 217 µM). The MIC (Enterobacter cloacae) was 100 µg/mL (≈ 217 µM), the MBC (Salmonella enteritidis) was 150 µg/mL (≈ 326 µM) and the MIC (Salmonella enteritidis) was 150 µg/mL (≈ 326 µM). For the same compound, the MBC (Escherichia coli) was 150 µg/mL (≈ 326 µM), the MIC (Escherichia coli) was 150 µg/mL (≈ 326 µM) and the MFC (Aspergillus versicolor) was 150 µg/mL (≈ 326 µM). It also gave an MIC (Aspergillus versicolor) of 100 µg/mL (≈ 217 µM), an MBC (Micrococcus luteus) of 150 µg/mL (≈ 326 µM) and an MIC (Micrococcus luteus) of 150 µg/mL (≈ 326 µM). For the same compound, the MFC (Aspergillus niger) was 150 µg/mL (≈ 326 µM), the MIC (Aspergillus niger) was 150 µg/mL (≈ 326 µM) and the MFC (Talaromyces funiculosus) was 150 µg/mL (≈ 326 µM). It also gave an MIC (Talaromyces funiculosus) of 100 µg/mL (≈ 217 µM), an MFC (Aspergillus ochraceus) of 150 µg/mL (≈ 326 µM) and an MIC (Aspergillus ochraceus) of 100 µg/mL (≈ 217 µM). It also gave a logP [1] of 2.13, an MBC (Bacillus cereus) of 150 µg/mL (≈ 326 µM) and an MIC (Bacillus cereus) of 150 µg/mL (≈ 326 µM). For the same compound, the MBC [2] was 150 µg/mL (≈ 326 µM), the MIC [2] was 150 µg/mL (≈ 326 µM) and the MFC (Aspergillus flavus) was 150 µg/mL (≈ 326 µM). For the same compound, the MIC (Aspergillus flavus) was 100 µg/mL (≈ 217 µM), the MBC (Salmonella typhimurium) was 150 µg/mL (≈ 326 µM) and the MIC (Salmonella typhimurium) was 150 µg/mL (≈ 326 µM).

c1ccc(-c2ccc(C(c3ccccc3)n3ccnc3)cc2)cc1 (centres undefined) [BIFONAZOLE] showed an MFC (Trichoderma viride) of 250 µg/mL (≈ 805 µM), an MIC (Trichoderma viride) of 200 µg/mL (≈ 644 µM) and an MFC (Aspergillus versicolor) of 200 µg/mL (≈ 644 µM). For the same compound, the MIC (Aspergillus versicolor) was 150 µg/mL (≈ 483 µM), the MFC (Aspergillus niger) was 250 µg/mL (≈ 805 µM) and the MIC (Aspergillus niger) was 200 µg/mL (≈ 644 µM). It also gave an MFC (Talaromyces funiculosus) of 250 µg/mL (≈ 805 µM), an MIC (Talaromyces funiculosus) of 200 µg/mL (≈ 644 µM) and an MFC (Aspergillus ochraceus) of 200 µg/mL (≈ 644 µM). The MIC (Aspergillus ochraceus) was 150 µg/mL (≈ 483 µM), the MFC (Aspergillus flavus) was 200 µg/mL (≈ 644 µM) and the MIC (Aspergillus flavus) was 150 µg/mL (≈ 483 µM).

CCN(CC)S(=O)(=O)c1cc(OC)c(OC)cc1Cc1n[nH]c(=S)n1-c1ccccc1 gave an MFC (Trichoderma viride) of 100 µg/mL (≈ 216 µM), an MIC (Trichoderma viride) of 50 µg/mL (≈ 108 µM) and an MBC (Enterobacter cloacae) of 100 µg/mL (≈ 216 µM). For the same compound, the MIC (Enterobacter cloacae) was 100 µg/mL (≈ 216 µM), the MBC (Salmonella enteritidis) was 150 µg/mL (≈ 324 µM) and the MIC (Salmonella enteritidis) was 150 µg/mL (≈ 324 µM). For the same compound, the MBC (Escherichia coli) was 150 µg/mL (≈ 324 µM), the MIC (Escherichia coli) was 100 µg/mL (≈ 216 µM) and the MFC (Aspergillus versicolor) was 150 µg/mL (≈ 324 µM). It also gave an MIC (Aspergillus versicolor) of 100 µg/mL (≈ 216 µM), an MBC (Micrococcus luteus) of 150 µg/mL (≈ 324 µM) and an MIC (Micrococcus luteus) of 150 µg/mL (≈ 324 µM). It also gave an MFC (Aspergillus niger) of 150 µg/mL (≈ 324 µM), an MIC (Aspergillus niger) of 100 µg/mL (≈ 216 µM) and an MFC (Talaromyces funiculosus) of 150 µg/mL (≈ 324 µM). It also gave an MIC (Talaromyces funiculosus) of 100 µg/mL (≈ 216 µM), an MFC (Aspergillus ochraceus) of 150 µg/mL (≈ 324 µM) and an MIC (Aspergillus ochraceus) of 100 µg/mL (≈ 216 µM). The logP [1] was 2.48, the MBC (Bacillus cereus) was 150 µg/mL (≈ 324 µM) and the MIC (Bacillus cereus) was 150 µg/mL (≈ 324 µM). It also gave an MBC [2] of 150 µg/mL (≈ 324 µM), an MIC [2] of 150 µg/mL (≈ 324 µM) and an MFC (Aspergillus flavus) of 150 µg/mL (≈ 324 µM). The MIC (Aspergillus flavus) was 100 µg/mL (≈ 216 µM), the MBC (Salmonella typhimurium) was 150 µg/mL (≈ 324 µM) and the MIC (Salmonella typhimurium) was 150 µg/mL (≈ 324 µM).

O=C(N[C@H](CO)[C@H](O)c1ccc([N+](=O)[O-])cc1)C(Cl)Cl [CHLORAMPHENICOL] gave an MBC (Enterobacter cloacae) of 200 µg/mL (≈ 619 µM), an MIC (Enterobacter cloacae) of 150 µg/mL (≈ 464 µM) and an MBC (Salmonella enteritidis) of 200 µg/mL (≈ 619 µM). The MIC (Salmonella enteritidis) was 150 µg/mL (≈ 464 µM), the MBC (Escherichia coli) was 250 µg/mL (≈ 774 µM) and the MIC (Escherichia coli) was 250 µg/mL (≈ 774 µM). For the same compound, the MBC (Micrococcus luteus) was 200 µg/mL (≈ 619 µM), the MIC (Micrococcus luteus) was 150 µg/mL (≈ 464 µM) and the MBC (Bacillus cereus) was 200 µg/mL (≈ 619 µM). For the same compound, the MIC (Bacillus cereus) was 150 µg/mL (≈ 464 µM), the MBC [2] was 100 µg/mL (≈ 309 µM) and the MIC [2] was 100 µg/mL (≈ 309 µM). For the same compound, the MBC (Salmonella typhimurium) was 200 µg/mL (≈ 619 µM) and the MIC (Salmonella typhimurium) was 150 µg/mL (≈ 464 µM).

In the case of COc1cc(Cc2n[nH]c(=S)n2-c2ccc(Cl)cc2)c(S(=O)(=O)N2CCCC2)cc1OC, the MFC (Trichoderma viride) is reported as 150 µg/mL (≈ 303 µM), the MIC (Trichoderma viride) is reported as 150 µg/mL (≈ 303 µM) and the MBC (Enterobacter cloacae) is reported as 100 µg/mL (≈ 202 µM). The MIC (Enterobacter cloacae) was 100 µg/mL (≈ 202 µM), the MBC (Salmonella enteritidis) was 150 µg/mL (≈ 303 µM) and the MIC (Salmonella enteritidis) was 150 µg/mL (≈ 303 µM). The MBC (Escherichia coli) was 150 µg/mL (≈ 303 µM), the MIC (Escherichia coli) was 150 µg/mL (≈ 303 µM) and the MFC (Aspergillus versicolor) was 150 µg/mL (≈ 303 µM). It also gave an MIC (Aspergillus versicolor) of 100 µg/mL (≈ 202 µM), an MBC (Micrococcus luteus) of 150 µg/mL (≈ 303 µM) and an MIC (Micrococcus luteus) of 150 µg/mL (≈ 303 µM). The MFC (Aspergillus niger) was 150 µg/mL (≈ 303 µM), the MIC (Aspergillus niger) was 150 µg/mL (≈ 303 µM) and the MFC (Talaromyces funiculosus) was 150 µg/mL (≈ 303 µM). For the same compound, the MIC (Talaromyces funiculosus) was 100 µg/mL (≈ 202 µM), the MFC (Aspergillus ochraceus) was 150 µg/mL (≈ 303 µM) and the MIC (Aspergillus ochraceus) was 100 µg/mL (≈ 202 µM). The logP [1] was 2.11, the MBC (Bacillus cereus) was 150 µg/mL (≈ 303 µM) and the MIC (Bacillus cereus) was 150 µg/mL (≈ 303 µM). The MBC [2] was 150 µg/mL (≈ 303 µM), the MIC [2] was 150 µg/mL (≈ 303 µM) and the MFC (Aspergillus flavus) was 150 µg/mL (≈ 303 µM). For the same compound, the MIC (Aspergillus flavus) was 100 µg/mL (≈ 202 µM), the MBC (Salmonella typhimurium) was 150 µg/mL (≈ 303 µM) and the MIC (Salmonella typhimurium) was 150 µg/mL (≈ 303 µM).
